Activity calls are given as the source filed them. The calls are words filed in the database; no cut-off is given here.
Legend:
HEK293 = assay: Selectivity index, ratio of Ki for recombinant human CB1 receptor expressed in human HEK293 cell membrane to recombinant human CB2 receptor expressed in human HEK293 cell membrane; assay type: cell-based
Procedure, shortened: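 Selectivity index is Ki(CB1)/Ki(CB2). Both Ki values come from [3H]CP55,940 displacement over 90 min at 30 °C, using membranes of HEK-293 cells expressing human recombinant CB1R or CB2R, with Cheng–Prusoff conversion.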

Cannabinoid receptor 1 = Cannabinoid receptor 1 (Homo sapiens, UniProt P21554); assay: Displacement of [3H]CP55940 from recombinant human CB1 receptor expressed in human HEK293 cell membrane after 90 mins; assay type: cell membranes
Procedure, shortened: (§1)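 Membranes of HEK-293 cells transfected with human recombinant CB1R (Bmax 2.5 pmol/mg protein) or CB2R (Bmax 4.7 pmol/mg protein). Test compound at increasing concentrations displaced [3H]CP55,940 over 90 min at 30 °C. Ki obtained from IC50 by Cheng–Prusoff. Means of at least three experiments run in duplicate.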

Cannabinoid receptor 2 = Cannabinoid receptor 2 (Homo sapiens, UniProt P34972); assay: Displacement of [3H]CP55940 from recombinant human CB2 receptor expressed in human HEK293 cell membrane after 90 mins; assay type: cell membranes; procedure, shortened: as §1
DU-145 [1] = assay: Antiproliferative activity against human DU145 cells at 0.3 uM after 24 hrs by SRB assay; assay type: functional, cell-based
Procedure, shortened: (§2)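 DU-145 cells seeded at 10,000 per well, exposed 24 h to CB2 ligands, with or without SR144528 (3 µM). Line 2 covers 0.1 to 1 µM; lines 3 and 4 use 0.3 µM. Proliferation read as O.D. by sulforhodamine B. Three independent experiments; two-tailed t-test against vehicle and against ligand plus SR144528.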

T98G = assay: Antiproliferative activity against human T98G cells at 1 uM after 4 days by XTT assay; assay type: functional; conditions: 96 h
Procedure, shortened: (§3)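 Cells kept at 37 °C, 5% CO2; seeded at 3 × 10³ cells per well, treated 3 h later with vehicle or ligand (1 µM in the four-day panel), medium and ligand renewed every two days for four days. Proliferation read by XTT staining; vehicle-treated O.D. taken as 100%. Two-tailed t-test versus vehicle.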

[2] = Antiproliferative activity against human WS1 cells at 1 uM after 4 days by XTT assay; assay type: cell-based; conditions: for Activity: ws1, 96 h, 1 µM; procedure, shortened: as §3
DU-145 [3] = assay: Antiproliferative activity against human DU145 cells at 1 uM after 4 days by XTT assay; assay type: functional; conditions: DU-145, 96 h; procedure, shortened: as §3
AGS = assay: Antiproliferative activity against human AGS cells at 1 uM after 4 days by XTT assay; assay type: functional; conditions: 96 h; procedure, shortened: as §3
MCF7 = assay: Antiproliferative activity against human MCF7 cells at 1 uM after 4 days by XTT assay; assay type: functional; conditions: MCF7, 96 h; procedure, shortened: as §3
DU-145 [4] = assay: Down-regulation of CB2 receptor protein level in human DU145 cells at 0.3 uM after 24 hrs by immunoblot analysis; assay type: functional, cell-based
Procedure, shortened: (§4)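 DU-145 cells incubated 24 h with ligand at 0.3 µM, with or without SR144528 at 3 µM. Cells washed in PBS, lysed at pH 7.5 in HEPES/NaCl/EDTA/NaF/vanadate/Triton buffer, and centrifuged at 12,000 g, 4 °C. 40 µg protein run on 12% SDS-PAGE and transferred to nitrocellulose. Blots probed overnight with anti-CB2, detected by HRP anti-rabbit and ECL, normalized to actin.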

[5] = Antiproliferative activity against myelin basic protein-activated human lymphocytes at 0.3 uM; assay type: cell-based; conditions: lymphocyte
DU-145 [6] = assay: Down-regulation of CB2 receptor protein level in human DU145 cells at 0.3 uM after 24 hrs by immunoblot analysis in presence of CB1 receptor antagonist SR141716; assay type: functional, cell-based
DU-145 [7] = assay: Antiproliferative activity against human DU145 cells at 0.1 to 1 uM after 24 hrs by SRB assay; assay type: functional, cell-based; procedure, shortened: as §2
DU-145 [8] = assay: Down-regulation of CB2 receptor protein level in human DU145 cells at 0.3 uM after 24 hrs by immunoblot analysis in presence of CB2 receptor antagonist SR144528; assay type: functional, cell-based; procedure, shortened: as §4
DU-145 [9] = assay: Antiproliferative activity against human DU145 cells at 0.3 uM after 24 hrs by SRB assay in presence of CB2 receptor antagonist SR144528; assay type: functional, cell-based; procedure, shortened: as §2
[10] = Solubility of the compound in DMSO/water solution; assay type: physicochemical

Chain of Cannabinoid receptor 1 (P21554 whole entry): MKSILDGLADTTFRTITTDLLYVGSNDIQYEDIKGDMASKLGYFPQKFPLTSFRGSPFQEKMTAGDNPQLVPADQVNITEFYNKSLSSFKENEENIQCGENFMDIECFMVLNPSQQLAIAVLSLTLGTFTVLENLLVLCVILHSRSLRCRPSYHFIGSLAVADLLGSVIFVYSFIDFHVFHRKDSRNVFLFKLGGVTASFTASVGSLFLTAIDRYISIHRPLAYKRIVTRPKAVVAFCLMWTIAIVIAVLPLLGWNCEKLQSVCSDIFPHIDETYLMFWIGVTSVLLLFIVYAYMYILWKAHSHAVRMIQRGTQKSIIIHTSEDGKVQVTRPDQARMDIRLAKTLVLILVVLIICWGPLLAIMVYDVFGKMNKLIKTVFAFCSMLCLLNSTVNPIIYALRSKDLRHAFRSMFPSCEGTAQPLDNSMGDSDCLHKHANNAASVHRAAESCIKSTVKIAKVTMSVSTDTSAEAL
Chain of Cannabinoid receptor 2 (P34972 whole entry): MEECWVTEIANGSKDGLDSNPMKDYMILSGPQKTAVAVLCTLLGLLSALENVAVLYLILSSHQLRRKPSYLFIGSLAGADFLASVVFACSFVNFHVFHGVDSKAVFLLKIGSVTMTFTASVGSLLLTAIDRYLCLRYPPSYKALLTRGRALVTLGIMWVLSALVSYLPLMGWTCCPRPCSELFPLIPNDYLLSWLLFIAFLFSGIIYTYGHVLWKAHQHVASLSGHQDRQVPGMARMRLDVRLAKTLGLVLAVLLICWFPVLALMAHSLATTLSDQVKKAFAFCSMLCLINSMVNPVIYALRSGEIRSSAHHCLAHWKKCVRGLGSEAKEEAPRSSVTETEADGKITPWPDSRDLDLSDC

Compound: O=C(NC1CCCCCC1)c1cccnc1OCc1ccc(F)cc1
- Ratio Ki (HEK293): 4
- Ki (Cannabinoid receptor 1): 100 nM
- Ki (Cannabinoid receptor 2): 25 nM

Compound: O=C(NC1CCCCC1)c1cccnc1OCc1ccc(F)cc1
- Ratio Ki (HEK293): 7.3
- Ki (Cannabinoid receptor 1): 1810 nM
- Ki (Cannabinoid receptor 2): 250 nM

Compound: O=C(NC1CCCCC1)c1c(O)c2cccnc2n(CCN2CCOCC2)c1=O
- Ratio Ki (HEK293): 26.6
- Ki (Cannabinoid receptor 1): 64.6 nM
- Ki (Cannabinoid receptor 2): 2.4 nM

Compound: O=C(NC1CCCCC1)c1cccn(Cc2ccc(F)cc2)c1=O
- Ratio Ki (HEK293): 3.5
- Ki (Cannabinoid receptor 1): 70 nM
- Ki (Cannabinoid receptor 2): 20 nM

Compound: O=C(NC1CCCCC1)c1c(O)c2cccnc2n(Cc2ccccc2)c1=O
- Ratio Ki (HEK293): 7.1
- Ki (Cannabinoid receptor 1): 560 nM
- Ki (Cannabinoid receptor 2): 79 nM

Compound: O=C(NC1CCCCC1)c1cc2ccccc2n(CCN2CCOCC2)c1=O
- Ratio Ki (HEK293): 33
- Ki (Cannabinoid receptor 1): 300 nM
- Ki (Cannabinoid receptor 2): 9 nM

Compound: O=C(NC1CCCCCC1)c1c(O)c2cccnc2n(CCN2CCOCC2)c1=O
- Activity (DU-145 [1]): Active
- Ratio Ki (HEK293): 130
- inhibition at 1 µM (T98G): 15%
- inhibition at 96 h, 1 µM ([2]; WS1 cells): 21%
- Ki (Cannabinoid receptor 1): 234 nM
- inhibition at 1 µM (DU-145 [3]): 33%
- inhibition at 1 µM (AGS): 62%
- Ki (Cannabinoid receptor 2): 1.8 nM
- inhibition at 1 µM (MCF7): 26%
- Activity (DU-145 [4]): Active
- Activity [5]: Non-toxic
- Activity (DU-145 [6]): Active
- inhibition (DU-145 [7]): Active
- Activity (DU-145 [8]): inactive
- Activity (DU-145 [9]): inactive

Compound: O=C(NC1CCCCCC1)c1cc2ccccc2n(Cc2ccc(F)cc2)c1=O
- Ratio Ki (HEK293): 48
- Ki (Cannabinoid receptor 1): 11.6 nM
- Ki (Cannabinoid receptor 2): 0.25 nM

Compound: O=C(NC1CCCCC1)c1cc2ccccc2n(Cc2ccc(F)cc2)c1=O
- Ratio Ki (HEK293): 5.7
- Ki (Cannabinoid receptor 1): 16.5 nM
- Ki (Cannabinoid receptor 2): 2.9 nM

Compound: O=C(NC1CCCCC1)c1cccnc1OCc1ccccc1
- Ki (Cannabinoid receptor 1): > 10000 nM
- Ki (Cannabinoid receptor 2): 916 nM

Compound: O=C(NC1CCCCC1)c1cccn(Cc2ccccc2)c1=O
- Ratio Ki (HEK293): 4
- Ki (Cannabinoid receptor 1): 800 nM
- Ki (Cannabinoid receptor 2): 200 nM

Compound: Cc1ccc(Cn2nc(C(=O)N[C@@H]3C(C)(C)[C@@H]4CC[C@@]3(C)C4)cc2-c2ccc(Cl)c(C)c2)cc1
- Activity (DU-145 [4]): Active
- Activity [5]: Non-toxic
- Activity (DU-145 [9]): inactive

Compound: O=C(NC1CCCCC1)c1cc2ccccc2n(Cc2ccccc2)c1=O
- Ratio Ki (HEK293): 4.2
- Ki (Cannabinoid receptor 1): 67 nM
- Ki (Cannabinoid receptor 2): 16 nM

Compound: CCCC(C)(C)c1ccc2c(c1)OC(C)(C)[C@@H]1CC=C(C)C[C@@H]21
- Ki (Cannabinoid receptor 1): 117 nM
- Ki (Cannabinoid receptor 2): 1.82 nM

Compound: O=C(NC1CCCCCC1)c1cccn(CCN2CCOCC2)c1=O
- Ratio Ki (HEK293): 1.2
- Ki (Cannabinoid receptor 1): 950 nM
- Ki (Cannabinoid receptor 2): 790 nM

Compound: O=C(NC1CCCCCC1)c1c(O)c2cccnc2n(Cc2ccc(F)cc2)c1=O
- solubility [10]: Insoluble

Compound: O=C(NC1CCCCCC1)c1cccn(Cc2ccc(F)cc2)c1=O
- Activity (DU-145 [1]): Active
- Ratio Ki (HEK293): 5.5
- Activity [2]: Non-toxic
- Ki (Cannabinoid receptor 1): 43 nM
- inhibition at 1 µM (DU-145 [3]): 15%
- Ki (Cannabinoid receptor 2): 7.8 nM
- inhibition at 1 µM (MCF7): 12%
- Activity (DU-145 [4]): Active
- Activity [5]: Non-toxic
- Activity (DU-145 [6]): Active
- inhibition (DU-145 [7]): Active
- Activity (DU-145 [8]): inactive
- Activity (DU-145 [9]): inactive

Compound: O=C(NC1CCCCC1)c1cccn(CCN2CCOCC2)c1=O
- Ki (Cannabinoid receptor 1): > 10000 nM
- Ki (Cannabinoid receptor 2): 7900 nM

Compound: O=C(NC1CCCCC1)c1cc2ccccc2nc1OCc1ccc(F)cc1
- Ratio Ki (HEK293): 9.2
- Ki (Cannabinoid receptor 1): 1200 nM
- Ki (Cannabinoid receptor 2): 130 nM

Compound: O=C(NC1CCCCCC1)c1cc2ccccc2n(CCN2CCOCC2)c1=O
- Activity (DU-145 [1]): Active
- Ratio Ki (HEK293): 103
- Activity [2]: Non-toxic
- Ki (Cannabinoid receptor 1): 206 nM
- inhibition at 1 µM (DU-145 [3]): 11%
- Ki (Cannabinoid receptor 2): 2 nM
- Activity (DU-145 [4]): Active
- Activity [5]: Non-toxic
- Activity (DU-145 [6]): Active
- inhibition (DU-145 [7]): Active
- Activity (DU-145 [8]): inactive
- Activity (DU-145 [9]): inactive

Compound: O=C(NC1CCCCC1)c1c(O)c2cccnc2n(Cc2ccc(F)cc2)c1=O
- solubility [10]: Insoluble

— ChEMBL document CHEMBL2021892, “Rational design, synthesis and anti-proliferative properties of new CB2 selective cannabinoid receptor ligands: an investigation of the 1,8-naphthyridin-2(1H)-one scaffold” (Eur J Med Chem, 2012)
